Test results published in ChEMBL document CHEMBL5365542, “Difluoromethyl-1,3,4-oxadiazoles Are Selective, Mechanism-Based, and Essentially Irreversible Inhibitors of Histone Deacetylase 6” (J Med Chem, 2023).

Key:
[1] = biological target: T1, Protein deacetylase HDAC6 (Homo sapiens) (UniProt Q9UBN7); test: (§1) Inhibition of N-terminal GST tagged human recombinant HDAC6 (1 to 1215 residues) expressed in Sf9 insect cells using Z-Lys(Ac)-AMC as fluorogenic substrate at 10 uM preincubated for 60 mins followed by substrate addition and measured after 90 mins by microplate reader analysis relative to control; details: time 150.0 min
T1 sequence (whole entry): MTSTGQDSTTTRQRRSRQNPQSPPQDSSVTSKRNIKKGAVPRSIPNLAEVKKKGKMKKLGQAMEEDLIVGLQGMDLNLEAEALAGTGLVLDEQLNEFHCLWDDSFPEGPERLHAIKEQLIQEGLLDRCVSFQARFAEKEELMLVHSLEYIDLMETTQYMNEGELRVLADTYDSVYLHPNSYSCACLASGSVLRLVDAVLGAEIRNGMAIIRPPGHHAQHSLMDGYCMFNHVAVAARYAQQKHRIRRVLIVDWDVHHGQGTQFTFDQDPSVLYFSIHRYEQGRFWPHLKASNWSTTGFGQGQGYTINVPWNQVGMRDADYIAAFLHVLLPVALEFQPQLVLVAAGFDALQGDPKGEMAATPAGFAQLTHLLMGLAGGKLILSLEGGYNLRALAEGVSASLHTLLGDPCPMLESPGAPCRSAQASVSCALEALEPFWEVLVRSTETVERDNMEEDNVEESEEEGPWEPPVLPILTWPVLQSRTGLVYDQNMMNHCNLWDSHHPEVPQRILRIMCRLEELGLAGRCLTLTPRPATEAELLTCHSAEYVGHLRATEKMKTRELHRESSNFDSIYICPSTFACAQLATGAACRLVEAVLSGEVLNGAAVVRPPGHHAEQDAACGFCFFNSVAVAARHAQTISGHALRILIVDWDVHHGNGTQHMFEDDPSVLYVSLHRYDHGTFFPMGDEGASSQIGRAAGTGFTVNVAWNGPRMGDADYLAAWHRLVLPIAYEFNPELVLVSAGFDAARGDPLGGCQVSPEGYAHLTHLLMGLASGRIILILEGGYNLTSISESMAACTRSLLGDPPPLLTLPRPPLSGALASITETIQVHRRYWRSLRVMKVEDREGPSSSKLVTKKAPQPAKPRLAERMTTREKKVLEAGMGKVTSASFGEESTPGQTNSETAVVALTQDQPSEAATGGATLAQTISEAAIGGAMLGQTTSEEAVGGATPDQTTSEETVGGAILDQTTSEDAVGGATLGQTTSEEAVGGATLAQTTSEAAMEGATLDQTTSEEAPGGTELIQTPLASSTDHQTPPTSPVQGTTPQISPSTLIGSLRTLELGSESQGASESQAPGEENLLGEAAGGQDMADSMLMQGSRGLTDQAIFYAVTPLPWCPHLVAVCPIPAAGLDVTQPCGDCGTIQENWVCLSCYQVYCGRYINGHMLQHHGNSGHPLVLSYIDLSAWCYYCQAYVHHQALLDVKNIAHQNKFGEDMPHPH
In short: (§2)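 Human recombinant enzyme was preincubated with 3-fold inhibitor dilutions for 60 min at 25 °C in Tris-HCl pH 8.0 buffer with BSA. ZMAL (75 μM solution) was then added, and the mix was incubated 90 min at 37 °C (max 1% DMSO). Trypsin was added for 30 min at 37 °C, and fluorescence was read at ex 355/em 460. Tested at least twice in duplicate.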

[2] = biological target: Histone deacetylase 3/Nuclear receptor corepressor 2 (HDAC3/NCoR2) (Homo sapiens) (UniProt O15379+Q9Y618); test: as §1, with “C-terminal His-tagged human HDAC3 (1 to 428 residues)/N-terminal” for “N-terminal”, “NcoR2 (395” for “recombinant HDAC6 (1”, “489” for “1215”; details: time 150.0 min; in short: as §2
[3] = biological target: Histone deacetylase 2 (Homo sapiens) (UniProt Q92769); test: (§3) Inhibition of C-terminal 6His-tagged human recombinant HDAC2 (1 to 488 residues) expressed in Sf9 insect cells using Z-Lys(Ac)-AMC as fluorogenic substrate at 10 uM preincubated for 60 mins followed by substrate addition and measured after 90 mins by microplate reader analysis relative to control; details: time 150.0 min; in short: as §2
Chain of Histone deacetylase 2 (Homo sapiens) (Q92769 whole entry, the tested form may be a part): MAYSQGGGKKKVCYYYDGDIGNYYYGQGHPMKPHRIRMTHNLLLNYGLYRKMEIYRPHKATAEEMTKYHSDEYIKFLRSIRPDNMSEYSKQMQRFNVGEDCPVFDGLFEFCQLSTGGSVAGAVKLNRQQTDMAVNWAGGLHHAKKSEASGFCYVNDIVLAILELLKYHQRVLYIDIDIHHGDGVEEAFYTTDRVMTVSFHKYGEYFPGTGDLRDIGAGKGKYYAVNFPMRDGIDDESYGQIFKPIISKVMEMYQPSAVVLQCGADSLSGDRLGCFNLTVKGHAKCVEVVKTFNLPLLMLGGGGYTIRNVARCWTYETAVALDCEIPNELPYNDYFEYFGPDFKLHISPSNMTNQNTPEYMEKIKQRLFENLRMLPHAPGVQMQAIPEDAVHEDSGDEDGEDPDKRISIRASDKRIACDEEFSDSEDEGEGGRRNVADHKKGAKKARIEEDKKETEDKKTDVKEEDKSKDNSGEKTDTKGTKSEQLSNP

[4] = biological target: Histone deacetylase 4 (Homo sapiens) (UniProt P56524); test: as §1, with “GST-tagged/C-terminal His-tagged” for “GST tagged”, “HDAC4 (627” for “recombinant HDAC6 (1”, “1084” for “1215”, “Boc-Lys(Tfa)-AMC” for “Z-Lys(Ac)-AMC”; details: time 150.0 min
Chain of Histone deacetylase 4 (Homo sapiens) (P56524 whole entry): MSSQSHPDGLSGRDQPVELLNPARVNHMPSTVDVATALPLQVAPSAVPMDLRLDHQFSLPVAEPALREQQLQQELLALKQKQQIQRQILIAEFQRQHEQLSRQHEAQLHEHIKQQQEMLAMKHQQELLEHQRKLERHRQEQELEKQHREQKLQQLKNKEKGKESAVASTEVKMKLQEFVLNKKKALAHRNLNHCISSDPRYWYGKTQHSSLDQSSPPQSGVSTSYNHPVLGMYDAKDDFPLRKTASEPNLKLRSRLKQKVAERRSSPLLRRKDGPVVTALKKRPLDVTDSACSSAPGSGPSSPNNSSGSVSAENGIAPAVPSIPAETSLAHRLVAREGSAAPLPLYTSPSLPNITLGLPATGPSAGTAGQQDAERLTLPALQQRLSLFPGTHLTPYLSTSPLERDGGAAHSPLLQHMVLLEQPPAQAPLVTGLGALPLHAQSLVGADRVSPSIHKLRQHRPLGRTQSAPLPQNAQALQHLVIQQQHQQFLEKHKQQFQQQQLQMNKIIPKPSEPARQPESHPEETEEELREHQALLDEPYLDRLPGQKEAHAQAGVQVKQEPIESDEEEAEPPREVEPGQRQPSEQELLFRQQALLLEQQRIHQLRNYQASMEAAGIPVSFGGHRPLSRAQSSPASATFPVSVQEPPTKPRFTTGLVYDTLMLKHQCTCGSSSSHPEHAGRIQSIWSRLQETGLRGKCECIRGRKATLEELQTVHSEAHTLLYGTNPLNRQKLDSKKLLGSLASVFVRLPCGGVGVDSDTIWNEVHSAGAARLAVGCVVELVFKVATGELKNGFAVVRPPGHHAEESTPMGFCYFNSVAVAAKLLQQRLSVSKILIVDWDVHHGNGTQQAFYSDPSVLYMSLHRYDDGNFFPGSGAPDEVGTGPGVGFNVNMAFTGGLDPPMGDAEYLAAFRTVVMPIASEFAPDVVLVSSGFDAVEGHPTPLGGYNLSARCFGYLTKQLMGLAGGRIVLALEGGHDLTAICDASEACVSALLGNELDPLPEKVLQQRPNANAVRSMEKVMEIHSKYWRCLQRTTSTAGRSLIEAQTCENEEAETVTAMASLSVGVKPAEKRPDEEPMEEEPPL
In short: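 Recombinant human HDAC4 was preincubated with inhibitor for 60 min at 25 °C in Tris-HCl pH 8.0/BSA buffer. Boc-Lys(Tfa)-AMC (42.86 μM solution) was then added for 90 min at 37 °C, followed by trypsin for 30 min at 37 °C. Fluorescence was read at ex 355/em 460. Tested at least twice in duplicate.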

[5] = biological target: Histone deacetylase 1 (Homo sapiens) (UniProt Q13547); test: as §3, with “6His/FLAG tagged” for “6His-tagged”, “HDAC1” for “HDAC2”, “482” for “488”, “residues) […]” for “residues)”; details: time 150.0 min; in short: as §2
Chain of Histone deacetylase 1 (Homo sapiens) (Q13547 whole entry, the tested form may be a part): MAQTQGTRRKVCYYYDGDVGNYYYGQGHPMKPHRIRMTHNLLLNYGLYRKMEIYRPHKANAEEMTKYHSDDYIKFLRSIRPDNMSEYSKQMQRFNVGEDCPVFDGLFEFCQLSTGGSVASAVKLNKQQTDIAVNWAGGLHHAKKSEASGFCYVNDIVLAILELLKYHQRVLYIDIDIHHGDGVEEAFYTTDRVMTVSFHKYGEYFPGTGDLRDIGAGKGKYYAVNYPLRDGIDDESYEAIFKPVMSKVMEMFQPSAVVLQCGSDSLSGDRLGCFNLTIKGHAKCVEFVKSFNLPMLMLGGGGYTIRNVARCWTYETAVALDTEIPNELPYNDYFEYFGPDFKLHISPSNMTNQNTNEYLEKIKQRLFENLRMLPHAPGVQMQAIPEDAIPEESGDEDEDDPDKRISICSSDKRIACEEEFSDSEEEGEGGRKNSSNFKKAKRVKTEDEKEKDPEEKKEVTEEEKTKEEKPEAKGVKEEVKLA

[6] = biological target: T2, Protein deacetylase HDAC6 (Homo sapiens, UniProt Q9UBN7); test: Inhibition of N-terminal GST tagged human recombinant HDAC6 (1 to 1215 residues) expressed in Sf9 insect cells using Z-Lys(Ac)-AMC as fluorogenic substrate preincubated for 60 mins followed by substrate addition and measured after 90 mins by microplate reader analysis
T2 sequence (Q9UBN7 whole entry): T1 sequence (whole entry)

`Cc1nnc(-c2cnc(NCc3ccccc3)nc2)o1` showed an inhibition [1] of under 15%.
`CCCCN(Cc1ccc(-c2nnc(C(F)F)o2)cc1)C(=O)c1ccccc1` gave an inhibition [2] of under 15%, an inhibition [3] of under 15% and an inhibition [4] of under 15%. The inhibition [1] was 75% and the inhibition [5] was under 15%.
`FCc1nnc(-c2cnc(NCc3ccccc3)nc2)o1` showed an inhibition [1] of 54%.
For `FC(F)c1nnc(-c2ccccc2)o1`, the inhibition [2] was under 15%, the inhibition [3] was under 15% and the inhibition [4] was under 15%. For the same compound, the inhibition [1] was under 15% and the inhibition [5] was under 15%.
For `Cc1ccc(-c2nnc(C(F)F)o2)cn1`, the inhibition [2] was under 15%, the inhibition [3] was under 15% and the inhibition [4] was under 15%. The inhibition [1] was 39% and the inhibition [5] was under 15%.
`NNC(=O)c1cnc(NCc2ccccc2)nc1` was tested, and the inhibition [1] was 30%.
Work on `O=C(NNC(=O)C(F)F)c1cnc(NCc2ccccc2)nc1` yielded an inhibition [1] of under 15%.
In the case of `CCCCN(Cc1ccc(-c2nnc(C(F)F)o2)cc1)C(=O)Nc1ccccc1`, the inhibition [2] is reported as under 15%, the inhibition [3] is reported as under 15% and the inhibition [4] is reported as under 15%. It also gave an inhibition [1] of 76% and an inhibition [5] of under 15%.
With `FC(F)c1nnc(-c2cncnc2)o1` the inhibition [2] was under 15%, the inhibition [3] was under 15% and the inhibition [4] was under 15%. For the same compound, the inhibition [1] was 56% and the inhibition [5] was under 15%.
With `CN(C)c1ccc(C(=O)N(CC(=O)NCc2ccccc2)Cc2ccc(-c3nnc(C(F)F)o3)cc2)cc1` the inhibition [2] was under 15%, the inhibition [3] was under 15% and the inhibition [4] was under 15%. It also gave an inhibition [1] of 27% and an inhibition [5] of under 15%.
Compound `COc1ccc(CNc2ncc(-c3nnc(C(F)F)o3)cn2)cc1` has an inhibition [2] of under 15%, an inhibition [3] of under 15% and an inhibition [4] of under 15%. The inhibition [5] was under 15% and the IC50 [6] was 337 nM.
